From ChEMBL document CHEMBL1124439, “Computer-assisted design and synthesis of novel aldose reductase inhibitors” (J Med Chem, 1989)
The source made the active and inactive calls. The rule behind the calls is not given here.

Assays:
[1] = molecular target: Aldo-keto reductase family 1 member B1 (Bos taurus, UniProt P16116); experiment: In vitro inhibition of bovine lens aldose reductase
[2] = molecular target: T1, Aldo-keto reductase family 1 member B1 (Rattus norvegicus, UniProt P07943); experiment: Inhibition of aldose reductase (or polyol accumulation) in isolated rat sciatic nerve by compound at (10E-5) M concentration; type: tissue-based
Summary of the method: (§1)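 Isolated rat sciatic nerve incubated in vitro with compound, with polyol accumulation as read-out. Percent inhibition of polyol accumulation recorded at 1 × 10⁻⁵ M.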

Rattus norvegicus [3] = experiment: Inhibition of galactitol accumulation in lens of rats, by 76 mg/kg of compound; NS=Not significant; type: functional, organism-based; set-up: dose 76 mg/kg; conditions: Lens of camera-type eye
Summary of the method: (§2)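 Rats were fed 20% galactose chow for 4 days with drug, at the dose given in mg/kg. Galactitol was measured in lens and sciatic nerve, and percent inhibition was calculated against galactosemic control rats.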

[4] = molecular target: T1, Aldo-keto reductase family 1 member B1; experiment: Inhibition of aldose reductase (or polyol accumulation) in isolated rat sciatic nerve by compound at 10e-5 M concentration; type: tissue-based; summary of the method: as §1
Rattus norvegicus [5] = experiment: Inhibition of galactitol accumulation in lens of rats, by 159 mg/kg of compound; NS means Not Significant; type: functional, organism-based; set-up: dose 159 mg/kg; conditions: Lens of camera-type eye; summary of the method: as §2
Rattus norvegicus [6] = experiment: Inhibition of galactitol accumulation in sciatic nerve of rats, by 159 mg/kg of compound; NS means Not Significant.; type: functional, organism-based; set-up: dose 159 mg/kg; summary of the method: as §2
[7] = molecular target: T1, Aldo-keto reductase family 1 member B1; experiment: Inhibition of aldose reductase (or polyol accumulation) in isolated rat sciatic nerve by compound at 10E-5 M concentration; IA means Not Active; type: tissue-based; summary of the method: as §1

SMILES | IC50 [1] [nM] | IC50 [2] [nM] | inhibition (Rattus norvegicus [3]) | IC50 [4] [nM] | inhibition (Rattus norvegicus [5]) | inhibition (Rattus norvegicus [6]) | IC50 [7]
CC1=C(CC(=O)O)c2cccc3cccc(c23)C1=O | 240 | 2500 | inactive |  |  |  | 
COc1ccc2c(C(=S)N(C)CC(=O)O)cccc2c1C(F)(F)F [TOLRESTAT] |  |  |  | 540 |  |  | 
CN(CC(=O)O)C(=S)c1cccc2ccccc12 | 730 |  |  |  | inactive | inactive | Not Active
